Publication PMC11734723 (Science Advances, 2025)

Assays:
[1] = system: SKG mice; assay: SKG mouse model of RA; assay type: in vivo; conditions: for bone surface density (BS/TV): femur trabecular bone
Procedure, shortened: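 Male and female SKG mice received zymosan A (2 mg, single i.p., saline) at 8 weeks of age. From day 3, they were gavaged daily for 8 weeks with test compound in a PLGA lipid nanoemulsion (180 mg/kg) or vehicle. Paws were scored blind weekly to day 56. Micro-CT covered calcaneal pore volume and connectivity density, femoral trabecular bone (1.75 mm) and L5 (2.15 mm), with BMD calibrated against hydroxyapatite phantoms. Analysis used one-tailed unpaired t or Mann-Whitney tests.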

[2] = system: NFATc1 nuclear translocation; assay: NFATc1 nuclear translocation; assay type: cell-based, mouse; conditions: ELP-004 100 nM
Procedure, shortened: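 Murine BMSMC cultures were sampled at 24 h and on days 7, 14 and 21. Cells were fixed in 3.7% PFA (10 min, RT), antigen-retrieved in tris/urea (pH 9.5, 95°C, 10 min), permeabilised in 0.2% Tween 20 and blocked in 1% BSA plus glycine. Anti-NFATc1 (clone 7A6, 200 ng/ml) was applied overnight at 4°C, then Alexa Fluor 488 secondary (2 µg/ml, 1 h) with 7-AAD counterstain. Nuclear colocalisation was assessed by confocal microscopy.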

[3] = system: endogenous SOCE; assay: Endogenous SOCE; assay type: cell-based; conditions: read-out: IC50 of endogenous SOCE
Procedure, shortened: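 Store-operated entry by Fura2 imaging. Cells were loaded with Fura2-AM (2 µM, 30 min, RT) and de-esterified 30 min. They were then exposed 10 min to thapsigargin (2 µM) plus varying test compound concentrations in nominally Ca²⁺-free Hepes buffer (pH 7.2). After a stable baseline, 1 mM Ca²⁺ was added and entry was followed as the 340/380 nm ratio.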

[4] = system: Cch-induced ER Ca2+ release; assay: Carbachol-induced ER Ca2+ release in TRPC-overexpressing HEK293 cells; assay type: cell-based; conditions: ELP-004 1 nM to 100 μM
[5] = biological target: T1, TRPC5 (Homo sapiens, UniProt Q9UL62); assay: Carbachol-induced Sr2+ entry in TRPC5-overexpressing HEK293 cells; assay type: cell-based; conditions: read-out: IC50 of Cch-induced Sr2+ entry; Cch 100 nM, Sr2+ 3 mM
T1 sequence (Q9UL62 1-973): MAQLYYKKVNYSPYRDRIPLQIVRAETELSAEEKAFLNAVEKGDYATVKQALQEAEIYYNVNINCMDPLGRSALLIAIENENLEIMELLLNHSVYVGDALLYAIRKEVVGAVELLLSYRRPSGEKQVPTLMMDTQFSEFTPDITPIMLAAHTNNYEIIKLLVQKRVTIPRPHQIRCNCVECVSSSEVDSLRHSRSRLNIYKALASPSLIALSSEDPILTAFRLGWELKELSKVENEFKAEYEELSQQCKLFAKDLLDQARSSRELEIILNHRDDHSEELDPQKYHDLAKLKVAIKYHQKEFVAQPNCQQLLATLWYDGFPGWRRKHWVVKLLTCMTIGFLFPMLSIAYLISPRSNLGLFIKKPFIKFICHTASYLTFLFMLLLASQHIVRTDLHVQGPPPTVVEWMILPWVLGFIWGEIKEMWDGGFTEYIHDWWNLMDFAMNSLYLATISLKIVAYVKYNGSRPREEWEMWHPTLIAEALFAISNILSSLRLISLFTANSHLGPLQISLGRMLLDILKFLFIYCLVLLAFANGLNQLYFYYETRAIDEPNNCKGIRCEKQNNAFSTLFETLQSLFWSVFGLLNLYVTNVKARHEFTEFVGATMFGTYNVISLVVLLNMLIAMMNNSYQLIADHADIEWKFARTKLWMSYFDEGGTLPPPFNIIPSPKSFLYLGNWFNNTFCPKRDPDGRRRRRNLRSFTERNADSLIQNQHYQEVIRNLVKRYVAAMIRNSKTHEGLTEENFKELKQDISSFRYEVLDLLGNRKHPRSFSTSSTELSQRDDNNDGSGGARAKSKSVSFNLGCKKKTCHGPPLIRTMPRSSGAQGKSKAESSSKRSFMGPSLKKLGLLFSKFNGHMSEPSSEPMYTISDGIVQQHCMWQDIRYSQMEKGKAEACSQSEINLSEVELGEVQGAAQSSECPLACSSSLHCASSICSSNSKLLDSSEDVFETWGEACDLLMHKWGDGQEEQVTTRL
Procedure, shortened: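 HEK293 cells were electroporated with GFP-tagged TRPC4, TRPC5 or TRPC7, plated after 24 h and cultured 48 h under selection; only high-GFP cells were analysed. Coverslip cells were loaded with Fura2 (2 µM) and treated with carbachol (100 nM) plus test compound (0 to 100 µM). Entry was measured after adding Sr²⁺ (3 mM), read as the 340/380 ratio; n = 3 to 5.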

[6] = system: TRPC4^−/− and TRPC(1–7)^−/− BMSMCs; assay: Osteoclastogenesis from TRPC4−/− and TRPC; assay type: cell-based, mouse
Procedure, shortened: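 Myeloid cells from bone marrow and spleen of TRPC4−/− and TRPC(1–7)−/− mice were cultured in αMEM, 10% FBS and mCSF (50 ng/ml). RANKL (1 or 100 ng/ml) was added at 24 h, and TNFα (2 ng/ml) and test compound (100 nM) 2–3 days later as indicated. Cultures ran 14–21 days with feeding every 3–5 days before TRAP, Ca²⁺ and pit read-outs.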

[7] = system: Human PBMCs; assay: Basal Ca2+ and Ca2+ oscillations in human PBMC-derived osteoclasts; assay type: cell-based; conditions: ELP-004 100 nM; for effect on basal Ca2+ levels: 14 days
Procedure, shortened: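 Human PBMCs cultured in αMEM with 10% FBS and human mCSF (50 ng/ml). At 24 h, RANKL (1 or 100 ng/ml) was added; 2–3 days later, human TNFα (2 ng/ml) and test compound (100 nM) were added where indicated. On day 14, coverslip cells were Fura2-loaded (2 µM, 30 min, RT) in buffer with 1 mM Ca²⁺ (pH 7.2) and de-esterified 30 min. Basal 340/380 ratio was recorded 3–5 min in 30–50 cells and plotted against variance.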

[8] = preclinical testing in mice; cited from earlier work

CCC(=O)N(C)c1ccc(Cl)c(Cl)c1 [ELP-004]
arthritic indices versus vehicle controls ([1]; both male and female, ELP-004–LNE 180 mg/kg daily oral): reduced arthritic indices beginning at week 5
bone surface density in the L5 vertebrae versus vehicle ([1]; both sexes): increased
trabecular number in the L5 vertebrae versus vehicle ([1]; both sexes): increased
porosity in the tarsus or calcaneus (μCT) ([1]; either sex, ELP-004–LNE 180 mg/kg daily oral 8 weeks): did not significantly change
joint inflammation in paws (histology) ([1]; either sex, ELP-004–LNE 180 mg/kg daily oral, without statistical significance): only showed a trend
BMD in the femurs versus vehicle ([1]; female mice): increased
bone volume/tissue volume (BV/TV) in the femurs versus vehicle ([1]; female mice): increased
trabecular number in the femurs versus vehicle ([1]; female mice): increased
mean BMD of femurs ([1]; female mice, ELP-004-treated): 0.1436 g/mL
connectivity density of pores in the calcaneus ([1]; females, P < 0.05): attenuated the increase
rescue of connectivity density of pores in the tarsus ([1]; females, P = 0.056): strong tendency
bone surface density (BS/TV) ([1]; females, P < 0.05): 6.78 ± 2.20 mm^−1
connectivity density of pores in the tarsus ([1]; males, P < 0.05): attenuated the increase
bone surface density (BS/TV) ([1]; males, ELP-004–LNE 180 mg/kg daily oral 8 weeks): 9.60 ± 2.16 mm^−1
cumulative erosion scores for metatarsals 2, 3, 4 and 5 ([1]; maximum score 12): reduced erosions in female (P < 0.05), but not male
changes in NFAT localization ([2]; BMSMC-derived macrophages (mCSF only)): No significant changes
effect on NFAT nuclear localization ([2]; LTB4/RANKL): blocked
effect on NFAT translocation ([2]; RANKL-induced (100 ng/ml)): no effect
effect on NFAT nuclear localization ([2]; TNFα/RANKL): blocked
changes in NFAT localization ([2]; low RANKL alone (1 ng/ml)): No significant changes
IC50 [3]: 100 µM
effect on Cch-induced ER Ca2+ release [4]: no effect
IC50 [5]: 0.0115 µM
effect on intracellular Ca2+ ([6]; RANKL or RANKL/TNFα osteoclasts from knockout BMSMCs): no effect
effect on TRAP expression ([6]; knockout BMSMCs): no effect
effect on cell size ([6]; knockout BMSMCs): no effect
effect on multinucleation ([6]; knockout BMSMCs): no effect
effect on pit formation ([6]; knockout BMSMCs): no effect
effect on basal Ca2+ levels ([7]; RANKL (100 ng/ml)): significantly lowered
effect on Ca2+ oscillations ([7]; RANKL alone): no effect
effect on basal Ca2+ levels ([7]; TNFα (2 ng/ml)/RANKL (1 ng/ml)): significantly lowered
effect on Ca2+ oscillation generation ([7]; TNFα/RANKL): significantly lowered
genotoxic or off-target toxicities [8]: without inducing genotoxic or extensive off-target toxicities
